Measurements from ChEMBL document CHEMBL4190216, “Asymmetric 1,5-diarylpenta-1,4-dien-3-ones: Antiproliferative activity in prostate epithelial cell models and pharmacokinetic studies” (Eur J Med Chem, 2017).

Assays:
[1] = test system: PC-3; assay: Cell cycle arrest in human PC3 cells assessed as accumulation at G0/G1 phase at 4 uM after 24 hrs by propidium iodide staining-based flow cytometric method (reference value: 59 to 62%); assay type: functional
[2] = test system: PC-3; assay: Induction of apoptosis in human PC3 cells assessed as early apoptotic cells at 6 uM after 16 hrs by F2N12S/CYTOX AADvanced double staining-based flow cytometric method (reference value: 2%); assay type: functional
[3] = test system: LNCaP; assay: Antiproliferative activity against human LNCAP cells assessed as decrease in cell viability after 3 days by WST assay; assay type: functional, cell-based; details: 72 h
Procedure, shortened: (§1)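 Cells were seeded at 3,200 per well. PC-3 and LNCaP were grown in RPMI-1640 and DU-145 in EMEM, each with 10% FBS and 1% penicillin/streptomycin, at 37 °C and 5% CO2. Cells were exposed for 3 days to at least five concentrations, with DMSO as vehicle control. WST-1 reagent was then added for 3 h at 37 °C and absorbance read at 430 nm. IC50 came from linear inhibition, averaged over triplicates.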

[4] = test system: PC-3; assay: Induction of apoptosis in human PC3 cells assessed as late apoptotic/necrotic cells at 4 uM after 16 hrs by F2N12S/CYTOX AADvanced double staining-based flow cytometric method (reference value: 3%); assay type: functional
[5] = test system: PC-3; assay: Induction of apoptosis in human PC3 cells assessed as viable cells at 15 uM after 16 hrs by F2N12S/CYTOX AADvanced double staining-based flow cytometric method (reference value: 95%); assay type: functional; details: PC-3, 16 h, read-out: Activity
[6] = test system: PC-3; assay: Induction of apoptosis in human PC3 cells assessed as late apoptotic/necrotic cells at 6 uM after 16 hrs by F2N12S/CYTOX AADvanced double staining-based flow cytometric method (reference value: 3%); assay type: functional
[7] = test system: PC-3; assay: Induction of apoptosis in human PC3 cells assessed as late apoptotic/necrotic cells at 2 uM after 16 hrs by F2N12S/CYTOX AADvanced double staining-based flow cytometric method (reference value: 3%); assay type: functional
[8] = test system: PC-3; assay: Induction of apoptosis in human PC3 cells assessed as late apoptotic/necrotic cells at 10 uM after 16 hrs by F2N12S/CYTOX AADvanced double staining-based flow cytometric method (reference value: 3%); assay type: functional
[9] = test system: VCaP; assay: Antiproliferative activity against human VCaP cells expressing androgen receptor splice variants assessed as decrease in cell viability after 5 days by trypan blue exclusion assay; assay type: functional, cell-based; details: 120 h
[10] = test system: PC-3; assay: Induction of apoptosis in human PC3 cells assessed as early apoptotic cells at 15 uM after 16 hrs by F2N12S/CYTOX AADvanced double staining-based flow cytometric method (reference value: 2%); assay type: functional
[11] = test system: PC-3; assay: Induction of apoptosis in human PC3 cells assessed as viable cells at 10 uM after 16 hrs by F2N12S/CYTOX AADvanced double staining-based flow cytometric method (reference value: 95%); assay type: functional; details: PC-3, 16 h, read-out: Activity
[12] = Plasma concentration in Sprague-Dawley rat at 10 mg/kg administered via oral gavage measured at 3 hrs by HPLC-MS/MS analysis; assay type: ADME, organism-based
[13] = test system: PC-3; assay: Induction of apoptosis in human PC3 cells assessed as late apoptotic/necrotic cells at 15 uM after 16 hrs by F2N12S/CYTOX AADvanced double staining-based flow cytometric method (reference value: 3%); assay type: functional
[14] = test system: DU-145; assay: Potency index, ratio of curcumin IC50 to test compound IC50 for human DU145 cells; assay type: functional
[15] = Cmax in Sprague-Dawley rat at 10 mg/kg administered via oral gavage by HPLC-MS/MS analysis; assay type: ADME, organism-based; set-up: dose 10 mg/kg, route oral; details: in vivo
[16] = Tmax in Sprague-Dawley rat at 10 mg/kg administered via oral gavage by HPLC-MS/MS analysis; assay type: ADME, organism-based; details: in vivo
[17] = test system: PC-3; assay: Cell cycle arrest in human PC3 cells assessed as accumulation at G2 phase at 4 uM after 24 hrs by propidium iodide staining-based flow cytometric method (reference value: 24%); assay type: functional
[18] = test system: Rattus norvegicus; assay: Acute toxicity in Sprague-Dawley rat assessed as mortality at 10 mg/kg administered via oral gavage after 48 hrs; assay type: organism-based; details: in vivo
Procedure, shortened: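 Male Sprague-Dawley rats (250–300 g, n = 4) each received a single 10 mg/kg oral gavage dose. The vehicle was 5% DMSO, 40% polyethylene glycol 400 and 55% saline. Blood was drawn from the lateral tail vein at 1, 3, 6 and 24 h for plasma drug levels. Toxicity was scored as observed deaths after dosing.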

[19] = test system: DU-145; assay: Antiproliferative activity against human DU145 cells assessed as decrease in cell viability after 3 days by WST assay; assay type: functional, cell-based; details: DU-145, 72 h; procedure, shortened: as §1
[20] = test system: CWR22R; assay: Antiproliferative activity against human 22Rv1 cells expressing androgen receptor splice variants assessed as decrease in cell viability after 5 days by trypan blue exclusion assay; assay type: functional, cell-based; details: 22Rv1, 120 h
[21] = test system: PC-3; assay: Antiproliferative activity against human PC3 cells assessed as decrease in cell viability after 3 days by WST assay; assay type: functional, cell-based; details: PC-3, 72 h; procedure, shortened: as §1
[22] = test system: PC-3; assay: Induction of apoptosis in human PC3 cells assessed as late apoptotic/necrotic cells at 8 uM after 16 hrs by F2N12S/CYTOX AADvanced double staining-based flow cytometric method (reference value: 3%); assay type: functional
[23] = test system: PC-3; assay: Induction of apoptosis in human PC3 cells assessed as early apoptotic cells at 8 uM after 16 hrs by F2N12S/CYTOX AADvanced double staining-based flow cytometric method (reference value: 2%); assay type: functional
[24] = Plasma concentration in Sprague-Dawley rat at 10 mg/kg administered via oral gavage measured at 6 hrs by HPLC-MS/MS analysis; assay type: ADME, organism-based
[25] = test system: PWR-1E; assay: Potency index, ratio of curcumin IC50 to test compound IC50 for human PWR-1E cells expressing androgen receptor and PSA; assay type: functional
[26] = test system: PC-3; assay: Induction of apoptosis in human PC3 cells assessed as viable cells at 4 uM after 16 hrs by F2N12S/CYTOX AADvanced double staining-based flow cytometric method (reference value: 95%); assay type: functional; details: PC-3, 16 h, read-out: Activity
[27] = test system: PC-3; assay: Induction of apoptosis in human PC3 cells assessed as viable cells at 2 uM after 16 hrs by F2N12S/CYTOX AADvanced double staining-based flow cytometric method (reference value: 95%); assay type: functional; details: PC-3, 16 h, read-out: Activity
[28] = test system: PC-3; assay: Cell cycle arrest in human PC3 cells assessed as accumulation at G0/G1 phase at 4 uM after 16 hrs by propidium iodide staining-based flow cytometric method (reference value: 51 to 52%); assay type: functional
[29] = test system: PC-3; assay: Induction of apoptosis in human PC3 cells assessed as early apoptotic cells at 10 uM after 16 hrs by F2N12S/CYTOX AADvanced double staining-based flow cytometric method (reference value: 2%); assay type: functional
[30] = test system: PC-3; assay: Induction of apoptosis in human PC3 cells assessed as viable cells at 6 uM after 16 hrs by F2N12S/CYTOX AADvanced double staining-based flow cytometric method (reference value: 95%); assay type: functional; details: PC-3, 16 h, read-out: Activity
[31] = Antiproliferative activity against human LNCaP95 cells expressing androgen receptor splice variants assessed as decrease in cell viability after 5 days by trypan blue exclusion assay; assay type: functional, cell-based; details: LNCaP-95, 120 h
[32] = test system: LNCaP; assay: Potency index, ratio of curcumin IC50 to test compound IC50 for human LNCAP cells; assay type: functional
[33] = Plasma concentration in Sprague-Dawley rat at 10 mg/kg administered via oral gavage measured after 1 day by HPLC-MS/MS analysis; assay type: ADME, organism-based
[34] = Plasma concentration in Sprague-Dawley rat at 10 mg/kg administered via oral gavage measured at 1 hr by HPLC-MS/MS analysis; assay type: ADME, organism-based
[35] = test system: PC-3; assay: Induction of apoptosis in human PC3 cells assessed as early apoptotic cells at 2 uM after 16 hrs by F2N12S/CYTOX AADvanced double staining-based flow cytometric method (reference value: 2%); assay type: functional
[36] = test system: PC-3; assay: Potency index, ratio of curcumin IC50 to test compound IC50 for human PC3 cells; assay type: functional
[37] = test system: PC-3; assay: Induction of apoptosis in human PC3 cells assessed as viable cells at 8 uM after 16 hrs by F2N12S/CYTOX AADvanced double staining-based flow cytometric method (reference value: 95%); assay type: functional; details: PC-3, 16 h, read-out: Activity
[38] = AUC in Sprague-Dawley rat at 10 mg/kg administered via oral gavage by HPLC-MS/MS analysis; assay type: ADME, organism-based; details: in vivo
[39] = test system: PWR-1E; assay: Antiproliferative activity against human PWR-1E cells expressing androgen receptor and PSA assessed as decrease in cell viability after 3 days by WST assay; assay type: functional, cell-based; details: 72 h
Procedure, shortened: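 Non-malignant prostate epithelial PWR-1E (adenovirus 12/SV40-immortalized) was seeded at 5,000 per well. Cells were exposed for 3 days at 37 °C in a CO2 incubator to at least five concentrations, with DMSO as vehicle control. WST-1 reagent was then added for 3 h at 37 °C and absorbance read at 430 nm. IC50 came from linear inhibition, as the mean of triplicate determinations.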

Question: For `CCCn1ccnc1/C=C/C(=O)/C=C/c1nc2ccccc2n1CCC`, which Activity [1] is on record?
Answer: The Activity was 76%.

Question: And the Activity [2]?
Answer: Its Activity is 43%.

Question: What about the IC50 [3] of the same compound?
Answer: The IC50 was 220 nM.

Question: And the Activity [4]?
Answer: The Activity was 23%.

Question: And the viability at 15 µM [5]?
Answer: The viability at 15 µM was 1%.

Question: What about the Activity [6] of the same compound?
Answer: The Activity was 35%.

Question: And the Activity [7]?
Answer: Its Activity is 4%.

Question: What about the Activity [8] of the same compound?
Answer: Its Activity is 43%.

Question: And the IC50 [9]?
Answer: The IC50 was 1120 nM.

Question: What about the Activity [10] of the same compound?
Answer: The Activity was 52%.

Question: What about the viability at 10 µM [11] of the same compound?
Answer: Its viability at 10 µM is 8%.

Question: And the concentration at 3 h [12]?
Answer: Its concentration at 3 h is 196 ng/mL.

Question: And the Activity [13]?
Answer: The Activity was 47%.

Question: What about the “Ratio IC50” value [14] of the same compound?
Answer: The value was 119.

Question: What about the Cmax [15] of the same compound?
Answer: The Cmax was 281 ng/mL.

Question: What about the Tmax [16] of the same compound?
Answer: Its Tmax is 6 h.

Question: And the Activity [17]?
Answer: Its Activity is 14%.

Question: And the Activity [18]?
Answer: Its Activity is “Toxic”.

Question: And the IC50 [19]?
Answer: Its IC50 is 220 nM.

Question: And the IC50 [20]?
Answer: Its IC50 is 220 nM.

Question: What about the IC50 [21] of the same compound?
Answer: The IC50 was 100 nM.

Question: And the Activity [22]?
Answer: The Activity was 42%.

Question: And the Activity [23]?
Answer: Its Activity is 45%.

Question: What about the concentration at 6 h [24] of the same compound?
Answer: The concentration at 6 h was 281 ng/mL.

Question: What about the “Ratio IC50” value [25] of the same compound?
Answer: Its value is 443.

Question: And the viability at 4 µM [26]?
Answer: The viability at 4 µM was 55%.

Question: What about the viability at 2 µM [27] of the same compound?
Answer: The viability at 2 µM was 93%.

Question: And the Activity [28]?
Answer: Its Activity is 78%.

Question: And the Activity [29]?
Answer: Its Activity is 49%.

Question: What about the viability at 6 µM [30] of the same compound?
Answer: The viability at 6 µM was 22%.

Question: What about the IC50 [31] of the same compound?
Answer: The IC50 was 350 nM.

Question: What about the “Ratio IC50” value [32] of the same compound?
Answer: Its value is 62.

Question: What about the concentration at 24 h [33] of the same compound?
Answer: Its concentration at 24 h is 86 ng/mL.

Question: And the concentration at 1 h [34]?
Answer: Its concentration at 1 h is 114 ng/mL.

Question: And the Activity [35]?
Answer: The Activity was 3%.

Question: What about the “Ratio IC50” value [36] of the same compound?
Answer: Its value is 254.

Question: And the viability at 8 µM [37]?
Answer: The viability at 8 µM was 13%.

Question: And the AUC [38]?
Answer: The AUC was 4390 ng·h/mL.

Question: And the IC50 [39]?
Answer: The IC50 was 20 nM.
